# The source made the active and inactive calls. No cut-off for these calls is given here.
# Tests used:
# [1] = target: Ribosomal protein S6 kinase alpha-1 (Homo sapiens, UniProt Q15418); details: 1 uM
# [2] = target: T1, Ribosomal protein S6 kinase alpha-3 (Homo sapiens, UniProt P51812); details: 1 uM
# [3] = Plasma concentration in SCID mouse xenografted with human KARPAS299 cells expressing NPM-ALK at 30 mg/kg, po after 2 hrs by LC-MS/MS analysis; assay type: ADME, organism-based, KARPAS-299; parameters: dose 30 mg/kg, route oral
# How it was run: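 Pharmacodynamic study: SCID mice bearing subcutaneous Karpas-299 xenografts given single 30 mg/kg oral dose; plasma drug levels measured by LCMS/MS, reported as mean ± SEM.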
# [4] = Cmax in rat at 10 mg/kg, po; assay type: ADME, organism-based; parameters: dose 10 mg/kg, route oral; details: in vivo
# How it was run: (§1)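 Rat oral dose escalation at 10, 30, 55 and 100 mg/kg. Gavage at 5 mL/kg in 40% HPβCD after an overnight fast. Serial tail-vein blood was drawn into heparinized tubes. Plasma was protein-precipitated with acetonitrile and assayed by LC-MS/MS. Cmax and AUC0–12 were derived noncompartmentally; n = 2 at 10 mg/kg.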
# [5] = target: ALK tyrosine kinase receptor (Homo sapiens, UniProt Q9UM73); test: Inhibition of ALK tyrosine phosphorylation in human Karpas-299 cells after 2 hrs in presence of mouse plasma; assay type: cell-based
# Sequence of ALK tyrosine kinase receptor (Q9UM73 whole entry): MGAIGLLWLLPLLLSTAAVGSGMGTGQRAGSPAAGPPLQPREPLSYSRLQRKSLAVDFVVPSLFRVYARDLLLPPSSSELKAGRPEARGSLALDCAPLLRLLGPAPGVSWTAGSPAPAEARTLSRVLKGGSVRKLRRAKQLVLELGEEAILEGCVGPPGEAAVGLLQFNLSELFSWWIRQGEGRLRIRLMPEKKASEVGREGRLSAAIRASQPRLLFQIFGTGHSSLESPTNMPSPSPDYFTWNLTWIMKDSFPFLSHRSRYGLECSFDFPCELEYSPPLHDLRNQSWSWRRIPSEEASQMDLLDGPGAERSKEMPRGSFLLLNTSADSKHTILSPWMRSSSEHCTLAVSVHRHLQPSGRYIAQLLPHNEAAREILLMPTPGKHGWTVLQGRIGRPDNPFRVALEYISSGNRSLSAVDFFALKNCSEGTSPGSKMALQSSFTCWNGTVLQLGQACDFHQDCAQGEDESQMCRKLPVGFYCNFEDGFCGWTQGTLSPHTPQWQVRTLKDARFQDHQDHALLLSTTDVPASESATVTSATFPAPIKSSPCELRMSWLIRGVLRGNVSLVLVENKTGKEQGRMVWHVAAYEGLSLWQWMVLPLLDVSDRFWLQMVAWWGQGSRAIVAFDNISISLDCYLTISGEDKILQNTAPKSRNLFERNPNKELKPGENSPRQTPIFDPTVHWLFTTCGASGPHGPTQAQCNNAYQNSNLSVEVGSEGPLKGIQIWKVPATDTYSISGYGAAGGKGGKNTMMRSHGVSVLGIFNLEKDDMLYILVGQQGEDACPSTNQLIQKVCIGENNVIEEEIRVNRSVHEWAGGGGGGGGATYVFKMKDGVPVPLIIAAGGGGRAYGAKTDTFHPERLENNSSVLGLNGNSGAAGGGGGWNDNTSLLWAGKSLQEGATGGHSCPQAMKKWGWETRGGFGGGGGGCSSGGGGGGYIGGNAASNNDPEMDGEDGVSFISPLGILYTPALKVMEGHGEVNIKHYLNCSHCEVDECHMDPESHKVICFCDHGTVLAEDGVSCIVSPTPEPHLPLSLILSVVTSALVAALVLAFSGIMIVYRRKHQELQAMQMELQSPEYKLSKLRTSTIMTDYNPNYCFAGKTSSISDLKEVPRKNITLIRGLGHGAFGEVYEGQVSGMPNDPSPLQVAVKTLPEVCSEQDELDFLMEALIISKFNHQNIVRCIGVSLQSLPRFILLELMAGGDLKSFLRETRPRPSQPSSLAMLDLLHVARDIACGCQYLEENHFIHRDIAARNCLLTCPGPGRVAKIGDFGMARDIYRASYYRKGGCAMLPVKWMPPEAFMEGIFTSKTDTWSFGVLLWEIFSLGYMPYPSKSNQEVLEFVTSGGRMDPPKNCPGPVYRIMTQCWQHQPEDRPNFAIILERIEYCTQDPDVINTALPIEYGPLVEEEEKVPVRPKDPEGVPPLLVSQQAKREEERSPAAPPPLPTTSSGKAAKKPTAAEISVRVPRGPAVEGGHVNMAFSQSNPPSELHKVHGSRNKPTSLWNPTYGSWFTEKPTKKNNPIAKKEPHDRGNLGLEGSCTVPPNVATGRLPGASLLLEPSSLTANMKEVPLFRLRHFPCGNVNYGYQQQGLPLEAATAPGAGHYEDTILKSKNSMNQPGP
# NB1643 = test: Antitumor activity against human NB1643 cells expressing ALK mutant F1174L assessed as growth inhibition administered as po bid; assay type: functional, organism-based
# KARPAS-299 = test: Antitumor activity against human KARPAS299 cells expressing NPM-ALK xenografted in SCID mouse assessed as tumor regression at 30 mg/kg, po bid for 12 days; assay type: functional, organism-based; parameters: dose 30 mg/kg
# How it was run: (§2)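 Female SCID/beige mice, 6–8 weeks old, implanted sc in the left flank with exponentially growing Karpas-299 cells. At about 600 mm³ tumours, mice were randomized (8–10/group) and given PEG400 vehicle or compound orally b.i.d., 100 μL, for 12 days. Tumour volume (0.5236LW(L+W)/2) and body weight were recorded every 2–3 days; Mann–Whitney test. Plasma and tumour levels were measured by LC-MS/MS 2 h after the final dose, mean ± SEM.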
# [6] = target: T1, Ribosomal protein S6 kinase alpha-3; test: Inhibition of human Rsk2
# How it was run: (§3)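 Millipore KinaseProfiler activity assays on a 259-kinase panel; kinases inhibited by ≥90% at 1 μM then taken to full IC50 determination.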
# [7] = target: NUAK family SNF1-like kinase 1 (Homo sapiens, UniProt O60285); test: Inhibition of human ARK5
# Sequence of NUAK family SNF1-like kinase 1 (O60285 whole entry): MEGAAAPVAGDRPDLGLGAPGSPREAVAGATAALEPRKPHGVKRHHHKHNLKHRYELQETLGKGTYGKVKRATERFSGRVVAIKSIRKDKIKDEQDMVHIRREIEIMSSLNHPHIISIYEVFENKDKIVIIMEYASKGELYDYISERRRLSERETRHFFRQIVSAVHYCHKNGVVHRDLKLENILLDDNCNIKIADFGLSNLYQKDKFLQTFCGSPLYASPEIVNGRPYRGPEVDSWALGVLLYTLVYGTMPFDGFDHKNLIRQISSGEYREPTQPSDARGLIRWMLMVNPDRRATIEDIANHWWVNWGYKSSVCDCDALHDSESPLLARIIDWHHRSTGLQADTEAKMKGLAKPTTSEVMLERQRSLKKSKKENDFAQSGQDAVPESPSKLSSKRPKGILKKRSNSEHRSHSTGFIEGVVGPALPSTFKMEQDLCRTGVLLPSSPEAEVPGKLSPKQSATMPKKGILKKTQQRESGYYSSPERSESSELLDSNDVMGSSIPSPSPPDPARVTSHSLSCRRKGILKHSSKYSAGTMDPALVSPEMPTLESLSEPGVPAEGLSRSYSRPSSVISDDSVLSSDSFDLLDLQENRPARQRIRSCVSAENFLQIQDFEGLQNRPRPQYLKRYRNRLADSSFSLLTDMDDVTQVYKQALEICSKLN
# Focal adhesion kinase 1 = Focal adhesion kinase 1 (Homo sapiens, UniProt Q05397); details: 1 uM
# Sequence of Focal adhesion kinase 1 (Q05397 2-1052 limits assumed): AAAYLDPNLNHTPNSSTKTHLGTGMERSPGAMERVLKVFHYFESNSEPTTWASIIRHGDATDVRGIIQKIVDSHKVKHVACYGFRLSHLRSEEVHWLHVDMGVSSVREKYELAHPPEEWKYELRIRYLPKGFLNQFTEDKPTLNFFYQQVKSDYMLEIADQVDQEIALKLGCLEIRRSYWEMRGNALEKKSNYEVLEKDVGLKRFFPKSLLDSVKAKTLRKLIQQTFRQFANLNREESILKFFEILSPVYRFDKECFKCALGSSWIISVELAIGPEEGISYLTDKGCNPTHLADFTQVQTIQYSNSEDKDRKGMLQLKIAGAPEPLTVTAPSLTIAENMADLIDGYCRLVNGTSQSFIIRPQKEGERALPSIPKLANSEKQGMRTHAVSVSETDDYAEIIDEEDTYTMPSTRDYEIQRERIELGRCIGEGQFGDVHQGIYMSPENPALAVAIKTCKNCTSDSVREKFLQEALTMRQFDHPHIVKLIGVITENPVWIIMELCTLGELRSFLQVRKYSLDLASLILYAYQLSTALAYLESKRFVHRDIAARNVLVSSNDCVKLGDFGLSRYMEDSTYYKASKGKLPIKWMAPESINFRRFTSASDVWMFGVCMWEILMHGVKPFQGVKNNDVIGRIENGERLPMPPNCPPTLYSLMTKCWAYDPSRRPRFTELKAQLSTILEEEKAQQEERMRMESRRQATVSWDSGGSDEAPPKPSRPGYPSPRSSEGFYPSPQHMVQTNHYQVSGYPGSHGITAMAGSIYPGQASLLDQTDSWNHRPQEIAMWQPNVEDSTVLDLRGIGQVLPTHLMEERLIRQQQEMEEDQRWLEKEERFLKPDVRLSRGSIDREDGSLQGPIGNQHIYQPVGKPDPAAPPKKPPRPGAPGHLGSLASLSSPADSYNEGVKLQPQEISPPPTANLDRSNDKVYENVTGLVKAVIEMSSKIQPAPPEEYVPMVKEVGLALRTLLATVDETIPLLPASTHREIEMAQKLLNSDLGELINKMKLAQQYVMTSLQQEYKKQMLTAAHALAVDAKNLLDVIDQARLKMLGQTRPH
# [8] = Half life in cynomolgus monkey at 10 mg/kg, po; assay type: ADME, organism-based, Macaca fascicularis; parameters: dose 10 mg/kg, route oral; details: in vivo
# How it was run: (§4)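 Dog and monkey PK. IV 0.5 mL/kg in 40% HPβCD via the saphenous vein. Oral dosing was 1 mL/kg by gavage in dogs and 2 mL/kg by nasogastric tube in monkeys, after an overnight fast. Serial femoral-vein blood was taken into heparin over 24 h. Plasma was acetonitrile-precipitated and analysed by LC-MS/MS. Parameters were noncompartmental, n = 3, mean ± SEM.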
# [9] = AUC (0 to 12 hrs) in rat 100 mg/kg, po; assay type: ADME, organism-based; parameters: time < 12 hr, dose 100 mg/kg, route oral; details: plasma
# How it was run: as §1
# [10] = Cmax in rat at 55 mg/kg, po; assay type: ADME, organism-based; parameters: dose 55 mg/kg, route oral; details: in vivo
# How it was run: as §1
# [11] = target: Serine/threonine-protein kinase Chk2 (Homo sapiens, UniProt O96017); test: Inhibition of human CHK2
# Sequence of Serine/threonine-protein kinase Chk2 (O96017 whole entry): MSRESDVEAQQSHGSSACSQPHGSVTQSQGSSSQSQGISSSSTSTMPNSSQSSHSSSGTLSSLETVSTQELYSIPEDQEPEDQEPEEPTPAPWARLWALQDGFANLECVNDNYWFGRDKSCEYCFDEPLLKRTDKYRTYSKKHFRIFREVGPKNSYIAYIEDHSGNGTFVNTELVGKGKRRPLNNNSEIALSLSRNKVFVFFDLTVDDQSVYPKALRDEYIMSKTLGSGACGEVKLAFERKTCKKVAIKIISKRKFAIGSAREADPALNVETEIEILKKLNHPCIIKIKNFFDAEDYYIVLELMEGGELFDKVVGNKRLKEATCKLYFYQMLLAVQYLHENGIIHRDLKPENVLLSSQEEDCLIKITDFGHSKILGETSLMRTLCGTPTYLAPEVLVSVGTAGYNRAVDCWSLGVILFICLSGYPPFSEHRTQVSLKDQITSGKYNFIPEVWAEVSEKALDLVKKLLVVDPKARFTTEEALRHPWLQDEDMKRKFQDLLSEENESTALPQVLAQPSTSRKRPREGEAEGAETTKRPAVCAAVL
# How it was run: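 Commercial activity-assay panel of 259 kinases. Each kinase was first screened at 1 μM, and those inhibited by ≥90% went on to full IC50 determination.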
# [12] = Half life in Sprague-Dawley rat at 1 mg/kg, iv; assay type: ADME, organism-based; parameters: dose 1 mg/kg, route intravenous; details: in vivo
# How it was run: (§5)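 Rat PK. IV via the lateral tail vein, 1 mL/kg in 3% DMSO/30% Solutol/67% PBS, or oral gavage at 5 mL/kg in 40% HPβCD, after an overnight fast. Serial tail-vein blood was taken into heparin over 6 h. Plasma was acetonitrile-precipitated and analysed by LC-MS/MS. Parameters were noncompartmental, n = 3, mean ± SEM.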
# [13] = Volume of distribution in SCID mouse at 1 mg/kg, iv; assay type: ADME, organism-based; parameters: dose 1 mg/kg, route intravenous; details: in vivo
# How it was run: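 Mouse IV PK: lateral tail vein dosing, 100 μL in 3% DMSO/30% Solutol/67% PBS; trunk blood from three mice per time point over 6 h. Plasma precipitated with acetonitrile, drug quantified by LCMS/MS against internal standard; noncompartmental analysis.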
# [14] = Half life in Sprague-Dawley rat at 10 mg/kg, po; assay type: ADME, organism-based; parameters: dose 10 mg/kg, route oral; details: in vivo
# How it was run: as §5
# [15] = Plasma concentration in SCID/beige mouse xenografted with human KARPAS299 cells expressing NPM-ALK at 30 mg/kg, po bid after 2 hrs post last dose by LC-MS/MS analysis; assay type: ADME, organism-based, KARPAS-299; parameters: dose 30 mg/kg, route oral
# How it was run: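 Female SCID/beige mice (6–8 weeks), Karpas-299 cells implanted sc in left flank; at ~600 mm³ randomized (8–10/group), dosed orally in PEG400, 100 μL, b.i.d. for 12 days. Body weight every 2–3 days; plasma and tumor sampled 2 h after final dose, drug by LCMS/MS; Mann–Whitney rank sum statistics.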
# [16] = target: Tyrosine-protein kinase Fer (Homo sapiens, UniProt P16591); details: 1 uM
# [17] = target: Mitogen-activated protein kinase 8 (Homo sapiens, UniProt P45983); test: Inhibition of human JNK1alpha1
# Sequence of Mitogen-activated protein kinase 8 (P45983 whole entry): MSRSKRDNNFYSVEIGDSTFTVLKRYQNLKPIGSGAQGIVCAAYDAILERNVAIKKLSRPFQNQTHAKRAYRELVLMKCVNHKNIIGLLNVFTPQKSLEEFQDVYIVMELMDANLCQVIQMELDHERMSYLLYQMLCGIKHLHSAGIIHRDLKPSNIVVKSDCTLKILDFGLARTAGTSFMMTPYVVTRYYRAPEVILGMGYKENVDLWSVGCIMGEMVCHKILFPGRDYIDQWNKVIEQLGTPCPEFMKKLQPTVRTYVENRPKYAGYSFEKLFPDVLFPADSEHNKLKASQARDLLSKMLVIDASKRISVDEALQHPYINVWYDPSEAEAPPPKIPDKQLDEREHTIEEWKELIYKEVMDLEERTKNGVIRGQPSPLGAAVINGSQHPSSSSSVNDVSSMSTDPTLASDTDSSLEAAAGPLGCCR
# How it was run: as §3
# [18] = Volume of distribution in Sprague-Dawley rat at 1 mg/kg, iv; assay type: ADME, organism-based; parameters: dose 1 mg/kg, route intravenous; details: in vivo
# How it was run: (§6)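 IV PK: rats via lateral tail vein (1 mL/kg; 3% DMSO/30% Solutol/67% PBS), serial tail-vein blood over 6 h. Dogs and monkeys via saphenous vein (0.5 mL/kg in 40% HPβCD), femoral-vein blood over 24 h. Acetonitrile protein precipitation, LCMS/MS; noncompartmental parameters from individual animals, n = 3, mean ± SEM.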
# [19] = Half life in Beagle dog at 1 mg/kg, iv; assay type: ADME, organism-based, Canis lupus familiaris; parameters: dose 1 mg/kg, route intravenous; details: in vivo
# How it was run: as §4
# SK-N-AS = test: Antitumor activity against human SK-N-AS cells expressing wild type ALK assessed as growth inhibition administered as po bid; assay type: functional, organism-based
# [20] = AUC in CD-1 mouse at 1 mg/kg, iv; assay type: ADME, organism-based; parameters: dose 1 mg/kg, route intravenous; details: plasma
# How it was run: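 Mouse PK. IV via the lateral tail vein in 3% DMSO/30% Solutol/67% PBS, or oral gavage in 100% PEG400, 100 μL dose volume, after an overnight fast. Trunk blood was taken from three mice per time point over 6 h. Plasma was acetonitrile-precipitated and analysed by LC-MS/MS. Parameters were derived noncompartmentally.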
# [21] = Volume of distribution in cynomolgus monkey at 1 mg/kg, iv; assay type: ADME, organism-based, Macaca fascicularis; parameters: dose 1 mg/kg, route intravenous; details: in vivo
# How it was run: as §6
# [22] = Oral bioavailability in Sprague-Dawley rat at 10 mg/kg; assay type: ADME, organism-based; details: in vivo
# How it was run: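 PK: overnight-fasted animals. Rat oral gavage 5 mL/kg in 40% HPβCD, serial tail-vein blood over 6 h. Dog oral gavage 1 mL/kg, monkey nasogastric 2 mL/kg, femoral-vein blood over 24 h. Plasma protein-precipitated with acetonitrile, LCMS/MS with internal standard; noncompartmental analysis, individual animals n = 3, mean ± SEM.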
# [23] = AUC in Sprague-Dawley rat at 1 mg/kg, iv; assay type: ADME, organism-based; parameters: dose 1 mg/kg, route intravenous; details: plasma
# How it was run: as §5
# [24] = Drug level in SCID/beige mouse tumor xenografted with human KARPAS299 cells expressing NPM-ALK at 10 mg/kg, po bid after 2 hrs post last dose by LC-MS/MS analysis; assay type: ADME, organism-based, Neoplasm, KARPAS-299; parameters: dose 10 mg/kg, route oral; details: read-out: Drug uptake
# How it was run: as §2
# T1 sequence (P51812 whole entry): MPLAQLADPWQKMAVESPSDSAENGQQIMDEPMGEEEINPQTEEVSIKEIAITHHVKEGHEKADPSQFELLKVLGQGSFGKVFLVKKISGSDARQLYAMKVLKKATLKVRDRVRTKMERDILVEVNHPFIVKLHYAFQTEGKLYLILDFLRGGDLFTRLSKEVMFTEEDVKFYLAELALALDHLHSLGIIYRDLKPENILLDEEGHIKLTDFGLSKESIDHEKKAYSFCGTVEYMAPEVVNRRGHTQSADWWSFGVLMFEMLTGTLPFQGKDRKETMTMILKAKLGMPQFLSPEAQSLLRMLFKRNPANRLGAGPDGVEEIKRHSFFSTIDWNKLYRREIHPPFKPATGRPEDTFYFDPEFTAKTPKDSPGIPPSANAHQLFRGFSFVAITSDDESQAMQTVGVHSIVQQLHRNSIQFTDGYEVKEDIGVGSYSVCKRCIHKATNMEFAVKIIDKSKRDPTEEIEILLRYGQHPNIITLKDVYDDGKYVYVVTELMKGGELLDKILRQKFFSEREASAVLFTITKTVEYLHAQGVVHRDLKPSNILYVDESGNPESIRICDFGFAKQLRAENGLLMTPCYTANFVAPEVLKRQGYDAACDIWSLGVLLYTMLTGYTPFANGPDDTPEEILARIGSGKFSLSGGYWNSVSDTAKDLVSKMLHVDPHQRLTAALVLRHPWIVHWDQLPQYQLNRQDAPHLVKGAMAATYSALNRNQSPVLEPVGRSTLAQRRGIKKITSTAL
smiles,measurement,setting,value
COc1c(Nc2ncc(Cl)c(N[C@H]3[C@@H](C(N)=O)[C@@H]4C=C[C@H]3C4)n2)ccc2c1CC[C@@H](N1CCOCC1)CC2,inhibition,[1],> 90%
same,inhibition,[2],> 90%
same,concentration at 2 h,[3],4.18 µg/mL
same,Cmax,[4],0.349 µg/mL
same,IC50,[5],0.02 µM
same,growth inhibition (GI),NB1643,Active
same,Activity,KARPAS-299,Active
same,IC50,[6],0.013 µM
same,IC50,[7],0.026 µM
same,inhibition,Focal adhesion kinase 1,> 90%
same,half-life,[8],1.2 h
same,AUC(0-t) at 12 h,[9],38.2 µg·h/mL
same,Cmax,[10],2.25 µg/mL
same,IC50,[11],0.029 µM
same,half-life,[12],0.9 h
same,Vd,[13],0.8 L/kg
same,half-life,[14],6.2 h
same,concentration at 2 h,[15],4.27 µg/mL
same,inhibition,[16],> 90%
same,IC50,[17],0.112 µM
same,Vd,[18],1.3 L/kg
same,half-life,[19],2.4 h
same,growth inhibition (GI),SK-N-AS,inactive
same,AUC,[20],0.584 µg·h/mL
same,Vd,[21],2.9 L/kg
same,bioavailability,[22],50%
same,AUC,[23],0.989 µg·h/mL
same,concentration at 2 h,[24],686 ng/g

# Source: ChEMBL document CHEMBL2062375, “Discovery of an orally efficacious inhibitor of anaplastic lymphoma kinase” (J Med Chem, 2012)
